# Measurements as given in ChEMBL document CHEMBL1137702, “Identification of hydrolytically stable and selective P2Y(1) receptor agonists” (Eur J Med Chem, 2009).
# Calls of active or inactive are those of the source. The rule behind the calls is not given here.
# Target: T1, Ectonucleoside triphosphate diphosphohydrolase 2 (Homo sapiens) (UniProt Q9Y5L3)
# T1 sequence (whole entry): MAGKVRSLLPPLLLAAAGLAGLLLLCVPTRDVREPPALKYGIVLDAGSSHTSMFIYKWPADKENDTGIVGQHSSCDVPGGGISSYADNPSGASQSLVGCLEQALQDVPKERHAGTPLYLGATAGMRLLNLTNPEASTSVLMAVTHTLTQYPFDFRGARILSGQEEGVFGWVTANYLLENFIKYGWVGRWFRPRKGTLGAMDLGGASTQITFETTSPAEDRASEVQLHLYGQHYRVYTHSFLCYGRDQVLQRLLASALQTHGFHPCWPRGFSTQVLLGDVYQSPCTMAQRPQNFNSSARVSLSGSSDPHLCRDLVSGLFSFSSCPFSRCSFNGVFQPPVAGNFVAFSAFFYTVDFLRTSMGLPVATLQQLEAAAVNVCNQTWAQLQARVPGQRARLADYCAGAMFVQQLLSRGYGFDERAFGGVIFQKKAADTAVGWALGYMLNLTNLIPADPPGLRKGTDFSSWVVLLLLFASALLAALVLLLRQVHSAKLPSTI
# Assay: Activity of human NTPDase 2 expressed in human 293T cells assessed as drug hydrolysis at 100 uM after 20 mins relative to ATP
# Assay type: cell-based
# Set-up: scale not given: the % may be the effect or the level left
# Method in brief: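 Human NTPDase1, 2, 3 or 8 in crude extracts of transfected 293T cells, pre-incubated 3 min at 37 °C in Tris-Ringer buffer pH 7.4. […] Untransfected-cell extract activity subtracted.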
row,SMILES,Activity
1,"BP(=O)(OC[C@H]1O[C@@H](n2cnc3c(N)nc(SC)nc32)[C@H](O)[C@@H]1O)OP(=O)(O)CP(=O)(O)O (single isomer, unassigned; diastereomer B)",1%
2,BP(=O)(OC[C@H]1O[C@@H](n2cnc3c(N)ncnc32)[C@H](O)[C@@H]1O)OP(=O)(O)CP(=O)(O)O (stereo partly drawn),1%
3,"BP(=O)(OC[C@H]1O[C@@H](n2cnc3c(N)nc(SC)nc32)[C@H](O)[C@@H]1O)OP(=O)(O)CP(=O)(O)O (single isomer, unassigned; diastereomer A)",1%
4,"BP(=O)(OC[C@H]1O[C@@H](n2cnc3c(N)ncnc32)[C@H](O)[C@@H]1O)OP(=O)(O)CP(=O)(O)O (single isomer, unassigned; diastereomer B)",0%
5,CSc1nc(N)c2ncn([C@@H]3O[C@H](COP(=O)(O)OP(=O)(O)CP(=O)(O)O)[C@@H](O)[C@H]3O)c2n1,2%

# Target: T2, Ectonucleotide pyrophosphatase/phosphodiesterase family member 1 (Homo sapiens) (UniProt P22413)
# T2 sequence (whole entry): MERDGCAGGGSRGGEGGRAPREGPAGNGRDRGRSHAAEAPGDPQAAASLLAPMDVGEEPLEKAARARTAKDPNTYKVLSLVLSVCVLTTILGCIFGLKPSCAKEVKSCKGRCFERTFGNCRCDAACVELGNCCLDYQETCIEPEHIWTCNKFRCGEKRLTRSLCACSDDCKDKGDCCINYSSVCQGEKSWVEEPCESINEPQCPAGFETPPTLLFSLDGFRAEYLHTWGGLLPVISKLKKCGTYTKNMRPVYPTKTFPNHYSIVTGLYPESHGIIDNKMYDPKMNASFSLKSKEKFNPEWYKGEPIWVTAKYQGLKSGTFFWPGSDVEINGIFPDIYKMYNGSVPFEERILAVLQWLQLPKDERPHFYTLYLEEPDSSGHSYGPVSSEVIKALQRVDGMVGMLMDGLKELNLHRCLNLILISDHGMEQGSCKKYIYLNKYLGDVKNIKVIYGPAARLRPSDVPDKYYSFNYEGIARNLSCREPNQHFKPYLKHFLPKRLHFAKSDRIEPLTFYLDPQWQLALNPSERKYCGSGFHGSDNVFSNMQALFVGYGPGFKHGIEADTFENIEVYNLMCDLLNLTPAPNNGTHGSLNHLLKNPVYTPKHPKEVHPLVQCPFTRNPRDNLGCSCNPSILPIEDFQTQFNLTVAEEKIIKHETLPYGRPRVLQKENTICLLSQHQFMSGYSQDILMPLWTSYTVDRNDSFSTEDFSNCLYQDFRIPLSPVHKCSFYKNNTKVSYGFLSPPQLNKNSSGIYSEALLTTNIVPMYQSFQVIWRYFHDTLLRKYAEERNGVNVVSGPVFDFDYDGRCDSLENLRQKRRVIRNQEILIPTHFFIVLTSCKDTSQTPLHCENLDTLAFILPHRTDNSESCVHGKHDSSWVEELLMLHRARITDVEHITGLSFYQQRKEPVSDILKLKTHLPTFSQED
# Assay: Activity of human NPP1 expressed in human 293T cells assessed as drug hydrolysis at 100 uM after 20 mins by reverse-phase HPLC relative to p-nitrophenyl-thymidine-5-monophosphate
# Assay type: cell-based
# Set-up: scale not given: the % may be the effect or the level left
# Method in brief: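 Crude extract of 293T cells transfected with human NPP1 or NPP3, pre-incubated 3 min at 37 °C in 1 mM CaCl2, 140 mM NaCl, 5 mM KCl, 50 mM Tris pH 8.5. Substrate at 100 µM final for 20 min, stopped in ice-cold perchloric acid and neutralized with KOH. Loss of analogue quantified by reverse-phase HPLC with ion-pair phosphate mobile phase pH 7.0. pnp-TMP (p-nitrophenol at 410 nm) served as the 100% reference.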
row,SMILES,Activity
1,"BP(=O)(OC[C@H]1O[C@@H](n2cnc3c(N)nc(SC)nc32)[C@H](O)[C@@H]1O)OP(=O)(O)CP(=O)(O)O (single isomer, unassigned; diastereomer B)",< 1%
2,BP(=O)(OC[C@H]1O[C@@H](n2cnc3c(N)ncnc32)[C@H](O)[C@@H]1O)OP(=O)(O)CP(=O)(O)O (stereo partly drawn),0%
3,"BP(=O)(OC[C@H]1O[C@@H](n2cnc3c(N)nc(SC)nc32)[C@H](O)[C@@H]1O)OP(=O)(O)CP(=O)(O)O (single isomer, unassigned; diastereomer A)",0%
4,"BP(=O)(OC[C@H]1O[C@@H](n2cnc3c(N)ncnc32)[C@H](O)[C@@H]1O)OP(=O)(O)CP(=O)(O)O (single isomer, unassigned; diastereomer B)",4%
5,CSc1nc(N)c2ncn([C@@H]3O[C@H](COP(=O)(O)OP(=O)(O)CP(=O)(O)O)[C@@H](O)[C@H]3O)c2n1,23%

# Target: P2Y purinoceptor 1 (Meleagris gallopavo) (UniProt P49652)
# Assay: Agonist activity at turkey P2Y1 receptor expressed in human 1321N1 cells assessed as increase in intracellular calcium concentration by dual-excitation spectrofluorimetric analysis
# Assay type: functional, cell-based
# Chain of P2Y purinoceptor 1 (Meleagris gallopavo) (P49652 whole entry): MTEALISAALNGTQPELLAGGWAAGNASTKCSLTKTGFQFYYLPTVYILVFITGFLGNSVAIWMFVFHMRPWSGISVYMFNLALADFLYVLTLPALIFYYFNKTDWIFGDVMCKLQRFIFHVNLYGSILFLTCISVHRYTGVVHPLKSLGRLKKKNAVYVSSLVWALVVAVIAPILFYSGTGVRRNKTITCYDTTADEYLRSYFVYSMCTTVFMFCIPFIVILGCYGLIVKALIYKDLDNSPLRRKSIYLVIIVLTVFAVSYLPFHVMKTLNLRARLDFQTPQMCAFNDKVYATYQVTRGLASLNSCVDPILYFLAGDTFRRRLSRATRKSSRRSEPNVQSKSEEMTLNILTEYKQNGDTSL
row,SMILES,Activity
1,BP(=O)(OC[C@H]1O[C@@H](n2cnc3c(N)ncnc32)[C@H](O)[C@@H]1O)OP(=O)(O)CP(=O)(O)O (stereo partly drawn),inactive
2,"BP(=O)(OC[C@H]1O[C@@H](n2cnc3c(N)nc(SC)nc32)[C@H](O)[C@@H]1O)OP(=O)(O)CP(=O)(O)O (single isomer, unassigned; diastereomer A)",inactive
3,"BP(=O)(OC[C@H]1O[C@@H](n2cnc3c(N)ncnc32)[C@H](O)[C@@H]1O)OP(=O)(O)CP(=O)(O)O (single isomer, unassigned; diastereomer B)",inactive

# Target: P2Y purinoceptor 2 (Homo sapiens, UniProt P41231)
# Assay: Agonist activity at human P2Y2 receptor expressed in human 1321N1 cells assessed as increase in intracellular calcium concentration by dual-excitation spectrofluorimetric analysis
# Assay type: functional, cell-based
# Method in brief: (§1)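 1321N1 astrocytoma cells stably expressing the receptor (turkey P2Y1, human P2Y2, human P2Y4, rat P2Y6) were grown with G-418 selection. Fura-2-loaded cell suspensions were exposed at 37 °C in 10 mM HEPES-buffered saline pH 7.4 with 1 mM CaCl2 and 1 mM MgCl2. Peak [Ca2+]i rise was measured over a range of concentrations to derive EC50.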
# Chain of P2Y purinoceptor 2 (P41231 whole entry): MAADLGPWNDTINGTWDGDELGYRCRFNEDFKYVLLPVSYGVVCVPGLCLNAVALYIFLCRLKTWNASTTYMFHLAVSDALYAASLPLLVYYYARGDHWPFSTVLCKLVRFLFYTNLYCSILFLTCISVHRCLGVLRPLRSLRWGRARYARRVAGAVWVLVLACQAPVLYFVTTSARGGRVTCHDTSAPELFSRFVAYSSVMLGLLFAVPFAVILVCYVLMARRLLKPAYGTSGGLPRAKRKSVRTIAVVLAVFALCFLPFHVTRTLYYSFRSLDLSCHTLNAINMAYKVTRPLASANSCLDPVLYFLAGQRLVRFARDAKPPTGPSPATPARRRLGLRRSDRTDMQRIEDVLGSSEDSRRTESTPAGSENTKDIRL
row,SMILES,Activity
1,"BP(=O)(OC[C@H]1O[C@@H](n2cnc3c(N)nc(SC)nc32)[C@H](O)[C@@H]1O)OP(=O)(O)CP(=O)(O)O (single isomer, unassigned; diastereomer B)",inactive
2,BP(=O)(OC[C@H]1O[C@@H](n2cnc3c(N)ncnc32)[C@H](O)[C@@H]1O)OP(=O)(O)CP(=O)(O)O (stereo partly drawn),inactive
3,"BP(=O)(OC[C@H]1O[C@@H](n2cnc3c(N)nc(SC)nc32)[C@H](O)[C@@H]1O)OP(=O)(O)CP(=O)(O)O (single isomer, unassigned; diastereomer A)",inactive
4,"BP(=O)(OC[C@H]1O[C@@H](n2cnc3c(N)ncnc32)[C@H](O)[C@@H]1O)OP(=O)(O)CP(=O)(O)O (single isomer, unassigned; diastereomer B)",inactive
5,CSc1nc(N)c2ncn([C@@H]3O[C@H](COP(=O)(O)OP(=O)(O)CP(=O)(O)O)[C@@H](O)[C@H]3O)c2n1,inactive

# Target: P2Y purinoceptor 4 (Homo sapiens, UniProt P51582)
# Assay: Agonist activity at human P2Y4 receptor expressed in human 1321N1 cells assessed as increase in intracellular calcium concentration by dual-excitation spectrofluorimetric analysis
# Assay type: functional, cell-based
# Method in brief: as §1
# Chain of P2Y purinoceptor 4 (P51582 whole entry): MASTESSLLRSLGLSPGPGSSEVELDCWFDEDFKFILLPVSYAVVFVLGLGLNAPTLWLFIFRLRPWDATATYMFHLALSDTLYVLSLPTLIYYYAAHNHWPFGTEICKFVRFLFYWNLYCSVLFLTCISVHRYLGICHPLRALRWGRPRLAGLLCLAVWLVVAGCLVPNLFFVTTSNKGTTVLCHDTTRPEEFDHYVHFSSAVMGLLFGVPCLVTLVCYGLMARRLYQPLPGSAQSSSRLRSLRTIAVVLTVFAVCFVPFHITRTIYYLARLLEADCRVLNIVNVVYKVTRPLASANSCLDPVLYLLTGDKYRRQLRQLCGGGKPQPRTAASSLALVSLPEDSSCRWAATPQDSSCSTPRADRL
row,SMILES,Activity
1,"BP(=O)(OC[C@H]1O[C@@H](n2cnc3c(N)nc(SC)nc32)[C@H](O)[C@@H]1O)OP(=O)(O)CP(=O)(O)O (single isomer, unassigned; diastereomer B)",inactive
2,BP(=O)(OC[C@H]1O[C@@H](n2cnc3c(N)ncnc32)[C@H](O)[C@@H]1O)OP(=O)(O)CP(=O)(O)O (stereo partly drawn),inactive
3,"BP(=O)(OC[C@H]1O[C@@H](n2cnc3c(N)nc(SC)nc32)[C@H](O)[C@@H]1O)OP(=O)(O)CP(=O)(O)O (single isomer, unassigned; diastereomer A)",inactive
4,"BP(=O)(OC[C@H]1O[C@@H](n2cnc3c(N)ncnc32)[C@H](O)[C@@H]1O)OP(=O)(O)CP(=O)(O)O (single isomer, unassigned; diastereomer B)",inactive
5,CSc1nc(N)c2ncn([C@@H]3O[C@H](COP(=O)(O)OP(=O)(O)CP(=O)(O)O)[C@@H](O)[C@H]3O)c2n1,inactive

# Target: T3, Ectonucleoside triphosphate diphosphohydrolase 3 (Homo sapiens) (UniProt O75355)
# T3 sequence (whole entry): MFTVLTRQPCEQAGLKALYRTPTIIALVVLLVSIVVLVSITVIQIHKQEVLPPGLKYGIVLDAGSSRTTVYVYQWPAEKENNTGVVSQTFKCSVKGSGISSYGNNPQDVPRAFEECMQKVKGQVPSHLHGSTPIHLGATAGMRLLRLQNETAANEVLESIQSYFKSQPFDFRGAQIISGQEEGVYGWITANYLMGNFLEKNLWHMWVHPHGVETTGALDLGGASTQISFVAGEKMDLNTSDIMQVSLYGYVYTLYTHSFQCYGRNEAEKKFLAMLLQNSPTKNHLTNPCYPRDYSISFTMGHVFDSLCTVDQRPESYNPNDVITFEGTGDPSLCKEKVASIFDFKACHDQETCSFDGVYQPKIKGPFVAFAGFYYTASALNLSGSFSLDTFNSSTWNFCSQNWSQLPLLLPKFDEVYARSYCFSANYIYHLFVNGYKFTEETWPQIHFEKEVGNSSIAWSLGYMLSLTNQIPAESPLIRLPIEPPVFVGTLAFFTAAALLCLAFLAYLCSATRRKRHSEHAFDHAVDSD
# Assay: Inhibition of human NTPDase 3 expressed in human 293T cells
# Assay type: cell-based
row,SMILES,Activity
1,"BP(=O)(OC[C@H]1O[C@@H](n2cnc3c(N)nc(SC)nc32)[C@H](O)[C@@H]1O)OP(=O)(O)CP(=O)(O)O (single isomer, unassigned; diastereomer B)",inactive
2,BP(=O)(OC[C@H]1O[C@@H](n2cnc3c(N)ncnc32)[C@H](O)[C@@H]1O)OP(=O)(O)CP(=O)(O)O (stereo partly drawn),inactive
3,"BP(=O)(OC[C@H]1O[C@@H](n2cnc3c(N)nc(SC)nc32)[C@H](O)[C@@H]1O)OP(=O)(O)CP(=O)(O)O (single isomer, unassigned; diastereomer A)",inactive
4,"BP(=O)(OC[C@H]1O[C@@H](n2cnc3c(N)ncnc32)[C@H](O)[C@@H]1O)OP(=O)(O)CP(=O)(O)O (single isomer, unassigned; diastereomer B)",inactive
5,CSc1nc(N)c2ncn([C@@H]3O[C@H](COP(=O)(O)OP(=O)(O)CP(=O)(O)O)[C@@H](O)[C@H]3O)c2n1,inactive
